The record followed here is PubChem BioAssay AID540281 (Sanford-Burnham Center for Chemical Genomics, 2011).

The campaign covered roughly 2,500 compounds. About 1,500 (60%) were called active.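 How the source made its calls: active means inhibition of at least 30% at 20 µM; inactive means the rest.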 The set was probably picked from earlier hits. The sample as a whole holds a higher share of actives than the screen did.

Chain of Carboxy-terminal domain RNA polymerase II polypeptide A small phosphatase 1 (Homo sapiens) (Q9GZU7 76-261 limits assumed): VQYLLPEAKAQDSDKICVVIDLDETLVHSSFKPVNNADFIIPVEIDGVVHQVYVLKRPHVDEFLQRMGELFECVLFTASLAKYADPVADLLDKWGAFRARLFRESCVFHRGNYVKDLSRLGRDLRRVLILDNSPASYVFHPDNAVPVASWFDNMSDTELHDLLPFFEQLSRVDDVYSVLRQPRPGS

This test addresses Carboxy-terminal domain RNA polymerase II polypeptide A small phosphatase 1 (Homo sapiens) (UniProt Q9GZU7). As to the kind of experiment: Scp-1 phosphatase inhibitors, retest, confirmation, biochemical, colorimetric, single concentration (AID 540281).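 Further: plate controls were DMSO with enzyme for no effect and buffer wells lacking enzyme for full effect.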 The conditions noted are these: recombinant SCP-1 catalytic domain, phosphate release, malachite green absorbance; at 20 µM; hits give high values. Put shortly: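 Assay system: SCP-1 catalytic fragment (residues 76-261). Schedule: 45 min enzyme reaction at room temperature. Medium: Tris acetate pH 5.5 buffer with Mg2+ and detergent. Compound: one dose, 20 µM final, 1.0% DMSO. Reagent: Phospho-17-mer peptide substrate. Detection: absorbance at 630 nm, free phosphate colorimetry.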
In the case of `COc1ccccc1N=C1SCCCN1C`, the inhibition is 81.9% (active).
Regarding `O=c1[nH]c(=O)n(CCc2ccc(F)cc2)c(O)c1/C=N/N1CCCCC1`, the inhibition was 34.8% (active).
In the case of `O=C(O)CCn1cc(C=C2C(=O)NC(=S)NC2=O)c(-c2cccc(Br)c2)n1` it was 40% (active).
